PLC-gamma1 inh = blocks human PLC-gamma1 enzyme activity. inhibition, % at 12.2 µM. P19174. purified PLC-gamma1, fluorogenic substrate, fluorescence. 370,000 tested, 0.84% active. AID 720700; in the data active = inhibition above about 9.5%
TbMetRS inhib = Trypanosoma brucei MetRS inhibition; inhibition, % at 11.9 µM; 360,000 tested, 0.4% active; purified T. brucei MetRS, ATP depletion, Kinase-Glo luminescence;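 active = inhibition above a per-plate cutoff of the control wells' mean inhibition plus 3 SD, cut at about 5.5% in these data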;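 note: 0% = DMSO wells median and 100% = median of wells with control inhibitor compound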
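assay system = parasite MetRS enzyme | timing = 15 min preincubation, 2 h reaction, all 25 °C | evaluation = percent inhibition relative to median high and low control wells | medium = HEPES buffer containing pyrophosphatase, BSA, spermine, DTT | compound = single dose, 11.9 µM final nominal, 0.9% final DMSO | detection = Kinase-Glo luminescence, ATP depletion format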
PLCb3 inh = inhibitors of human phospholipase C beta3 | inhibition, % at 12.2 µM | Q01970 | AID 720704 | Purified PLC-beta3, fluorogenic substrate, fluorescence | 370,000 tested, 0.18% active;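 note: 0% = median of compound wells on plate and 100% = full blocker control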
HGIII-sPLA2 inh = Inhibits HGIII-sPLA2 liposome hydrolysis, primary screen. inhibition, % at 12.2 µM. QFRET BODIPY PC-A2 liposome hydrolysis, fluorescence. 370,000 tested, 0.56% active;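 active = inhibition above mean plus 3 SD of compounds lying within the high and low control bounds, cut at about 19% in these data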;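 note: 0% = median of test compound wells and 100% = no enzyme DMSO wells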
PLCg1 ctr = counter-screen for PLC-beta3 inhibitors: inhibitors of human PLC-gamma1; shares compounds with PLC-gamma1 inh; purified PLC-gamma1, fluorogenic substrate, fluorescence; inhibition, % at 12.3 µM; 3,300 tested, 3.1% active; AID 743258; in the data active = inhibition above about 9.5%
PLCb3 confirm = human PLC-beta3 inhibition, confirmation | inhibition, % at 12.3 µM | 3,300 tested, 1% active | purified PLC-beta3, fluorogenic substrate fluorescence | shares compounds with PLC-gamma1 inh | AID 743261
sPLA2 confirm = human GIII-sPLA2 inhibition, confirmation. shares compounds with HGIII-sPLA2 inh. recombinant hGIII-sPLA2, BODIPY PC-A2 QFRET fluorescence. inhibition, % at 12.2 µM. 2,000 tested, 34% active. AID 743280;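 active = mean inhibition across triplicates above the hit cutoff set in the earlier primary screen, cut at about 19% in these data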;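 note: 0% = enzyme with DMSO and 100% = DMSO wells lacking enzyme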
BODIPY interf = optically interferes with 535nm fluorescence in sPLA2 counter-screen. inhibition, % at 12.2 µM. AID 743282. 2,000 tested, 8.5% active. shares compounds with HGIII-sPLA2 inh. BODIPY FL product fluorescence interference, QFRET;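 active = average inhibition above the solvent-only control mean plus 3 SD, cut at about 6% in these data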;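 note: 0% = DMSO with substrate plus product and 100% = DMSO with substrate alone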
* = called active by the depositor. Most compounds without a hit are left out; they make up all but 1.9% or so of the library. Cut-off read from the data, not from the text of the source, unless noted: active = inhibition above about 11%; inactive = the rest.

For O=C(C[N+]12CCC(CC1)C(OC(=O)c1ccccc1)C2)c1ccc([N+](=O)[O-])cc1 (stereo unspecified) the results were PLC-gamma1 inh -1.0, TbMetRS inhib 0.2, PLCb3 inh -5.7, HGIII-sPLA2 inh 21.7*, sPLA2 confirm 13.5 and BODIPY interf -20.9.
For Cc1cc(N2CCNC[C@H]2C)ccc1N1CCN[C@H](C)C1 the results were PLC-gamma1 inh 4.0, PLCb3 inh -0.6 and HGIII-sPLA2 inh 2.1.
Cc1c(N=Nc2c(O)n(C)c(=O)n(C)c2=O)c(=O)n(-c2ccccc2)n1C was read as PLC-gamma1 inh 3.0, TbMetRS inhib -1.0, PLCb3 inh -11.8, HGIII-sPLA2 inh 19.4*, sPLA2 confirm 1.2 and BODIPY interf -4.0.
For CC1C2Cc3ccc(O)cc3C1(C)CCN2CC1CC1 (stereo unspecified) the results were PLC-gamma1 inh 3.1, PLCb3 inh 3.6 and HGIII-sPLA2 inh -0.6.
`c1ccc(CCN2CCC3CCNC3C2)cc1` (stereo unspecified) gave PLC-gamma1 inh 1.9, PLCb3 inh 2.2 and HGIII-sPLA2 inh -4.5.
For CC(=O)CC(=O)C1C(=O)N(C)C(=O)N(C)C1=O the results were PLC-gamma1 inh 11.3*, TbMetRS inhib -0.6, PLCb3 inh 3.3, HGIII-sPLA2 inh 10.5, PLCg1 ctr -2.5 and PLCb3 confirm 1.2.
Screening COc1ccc(NC(=S)NC(NC(=O)CF)C(Cl)(Cl)Cl)cc1[N+](=O)[O-] (stereo unspecified) returned PLC-gamma1 inh 8.6, TbMetRS inhib 0.0, PLCb3 inh -0.2, HGIII-sPLA2 inh 19.2*, sPLA2 confirm 17.8 and BODIPY interf -3.1.
For Cc1cccc(OP(N)(N)=O)c1C the results were PLC-gamma1 inh 4.3, TbMetRS inhib -0.7, PLCb3 inh 1.4 and HGIII-sPLA2 inh -1.1.
O=C(C[N+]12CCC(CC1)C(CO)C2)c1ccc([N+](=O)[O-])cc1 (stereo unspecified) was read as PLC-gamma1 inh 2.2, TbMetRS inhib -0.1, PLCb3 inh 0.2 and HGIII-sPLA2 inh 3.6.
CCCCN(Cc1ccccc1)C1CCN(CCc2ccccc2)CC1 was read as PLC-gamma1 inh 12.9*, TbMetRS inhib -0.2, PLCb3 inh 7.8, HGIII-sPLA2 inh 0.3, PLCg1 ctr -3.2 and PLCb3 confirm -1.1.
Screening Cn1cnc([N+](=O)[O-])c1Sc1ccc([N+](=O)[O-])cc1 returned PLC-gamma1 inh 9.4, TbMetRS inhib -0.6, PLCb3 inh 11.0*, HGIII-sPLA2 inh 14.7, PLCg1 ctr -0.4 and PLCb3 confirm 5.0.
For COc1ccc(-c2ccc3c(c2)CN(CC(C)C)Cc2cnnn2-3)cc1 the results were PLC-gamma1 inh -28.8, TbMetRS inhib -0.8, PLCb3 inh -39.9 and HGIII-sPLA2 inh -1.4.
Cc1oc(-c2ccccc2Cl)nc1CN1C(=O)CN=C(c2ccccc2)c2ccccc21 was read as PLC-gamma1 inh 9.6*, TbMetRS inhib -0.4, PLCb3 inh 11.3*, HGIII-sPLA2 inh -2.2, PLCg1 ctr -5.8 and PLCb3 confirm -5.7.
`COC(=O)c1c(C)n(Cc2ccc3c(c2)OCO3)c2ccc(O)cc12` gave PLC-gamma1 inh 11.5*, TbMetRS inhib -0.2, PLCb3 inh -5.5, HGIII-sPLA2 inh -25.4, PLCg1 ctr -10.9 and PLCb3 confirm -12.4.
`Cc1cccc(C)c1OP(N)(=O)Oc1c(C)cccc1C` gave PLC-gamma1 inh 9.6*, TbMetRS inhib -0.5, PLCb3 inh -7.3, HGIII-sPLA2 inh 12.2, PLCg1 ctr 0.5 and PLCb3 confirm -33.3.
`C=C1[C@H]2CC[C@H]3[C@]4(C)C[C@H](O[C@@H]5OC(CO)[C@@H](OSOOO)[C@H](OS(=O)(=O)O)[C@H]5OC(=O)CC(C)C)C[C@@H](C(=O)O)[C@H]4CC[C@]3(C2)[C@H]1O` (stereo partly specified) gave PLC-gamma1 inh 2.8, TbMetRS inhib 0.2, PLCb3 inh 11.9*, HGIII-sPLA2 inh 9.3, PLCg1 ctr 2.3 and PLCb3 confirm 2.1.
`CN1C(=O)C(c2ccccc2)C(=O)N(C)C1=O` gave PLC-gamma1 inh 4.8, TbMetRS inhib 0.1, PLCb3 inh -0.5 and HGIII-sPLA2 inh -15.6.
Screening N#Cc1ccc(NC(=S)N2Cc3cc(Br)ccc3-n3nncc3C2)cc1 returned PLC-gamma1 inh 1.0, PLCb3 inh 3.1 and HGIII-sPLA2 inh -6.7.
For C[C@H](NC(=O)OCc1ccccc1)[P+](=O)O the results were PLC-gamma1 inh 2.2, PLCb3 inh 4.7 and HGIII-sPLA2 inh -0.5.
O=C(NC1CN2CCC1CC2)c1ccc(Cl)cc1 (stereo unspecified) was read as PLC-gamma1 inh 0.7, PLCb3 inh 2.3 and HGIII-sPLA2 inh -4.8.
For COc1ccc(-c2ccc3c(c2)CN(c2cccc(Cl)c2)Cc2cnnn2-3)cc1 the results were PLC-gamma1 inh 13.1*, TbMetRS inhib -0.6, PLCb3 inh -4.5, HGIII-sPLA2 inh -4.5, PLCg1 ctr -4.0 and PLCb3 confirm -9.6.
For N#CCC[C@@H]1CC[C@]2(CCCN(Cc3ccncc3)C2)O1 the results were PLC-gamma1 inh -1.9, PLCb3 inh -1.9 and HGIII-sPLA2 inh 3.5.
Screening COC(=O)C1=C(c2cccc(OCc3ccccc3)c2)C[C@@H]2CC[C@H]1N2C(=O)NC1CCN(Cc2ccccc2)CC1 returned PLC-gamma1 inh 11.8*, TbMetRS inhib -0.5, PLCb3 inh 2.3, HGIII-sPLA2 inh -17.8, PLCg1 ctr 1.4 and PLCb3 confirm 4.0.
Screening O=C1CN=C(c2ccccc2)c2ccccc2N1Cc1ccc(C(F)(F)F)cc1 returned PLC-gamma1 inh -0.8, TbMetRS inhib -1.4, PLCb3 inh 1.0 and HGIII-sPLA2 inh -1.2.
COC(=O)C1=C(c2ccccc2OCc2ccccc2)C[C@@H]2CC[C@H]1N2C(=O)NC1CCN(Cc2ccccc2)CC1 was read as PLC-gamma1 inh 7.3, TbMetRS inhib -0.6, PLCb3 inh 6.7 and HGIII-sPLA2 inh -11.4.
CCCCC(=O)N/N=C/c1c(O)n(C2CC2)c(=S)[nH]c1=O was read as PLC-gamma1 inh 10.4*, TbMetRS inhib -0.5, PLCb3 inh 8.1, HGIII-sPLA2 inh -1.7, PLCg1 ctr -7.1 and PLCb3 confirm -3.2.
`COC(=O)[C@@]1(O)c2c(oc3cccc(O)c3c2=O)C=C[C@H]1O` gave PLC-gamma1 inh -1.6, PLCb3 inh 2.3 and HGIII-sPLA2 inh 2.5.
For Cc1cc(Cl)nc(N)n1 the results were PLC-gamma1 inh 12.6*, TbMetRS inhib 0.5, PLCb3 inh 7.5, HGIII-sPLA2 inh -4.6, PLCg1 ctr -3.9 and PLCb3 confirm 2.7.
